Compound activity: PubChem, Johns Hopkins Ion Channel Center
TRPC4 PAM – allosteric potentiators of mouse TRPC4 channel; Q9QUQ5; HEK293 TRPC4beta/mu-opioid, DAMGO EC20, Fluo-4 Ca2+ flux; stronger effect = higher value; B-score at 10 µM; 310,000 compounds, 0.42% hits;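 active = B-score of calcium response area above 5 SD of library B-scores, with initial fluorescence ratio within 5 SD of library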;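 note: B-score of integrated fluorescence ratio over time as area under calcium response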
TRPC4 block – inhibitors of mouse TRPC4 channel. Q9QUQ5. HEK293 TRPC4beta/mu-opioid, DAMGO-evoked Fluo4 calcium flux; stronger effect = lower value. B-score at 10 µM. 300,000 compounds, 0.39% hits. AID 2247;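 active = B-score over 3 SD under the library average, no early fluorescence shift, positive overall ratio signal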
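test system = HEK293 cells with stable TRPC4beta plus mu-opioid receptor expression | detection = Fluo4 Ca2+ flux fluorescence | read-out = integrated fluorescence ratio relative to baseline, converted to per-well B score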
Kir21 block – inhibitors of mouse Kir2.1 inward-rectifier potassium channel. P35561. HEK293-Kir2.1, FluxOR thallium flux fluorescence; stronger effect = lower value. B-score at 10 µM. 310,000 compounds, 0.85% hits. AID 1672;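 active = fluorescence ratio B-score at or below minus 3 SD of library scores, with starting-brightness B-score within 2 SD, cut at about -4.2 in these data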;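 note: channel flux triggered by added potassium and thallium sulfate stimulus; B-score of peak minus minimum fluorescence over baseline after thallium stimulus; more negative B-score means stronger Kir2.1 block with less thallium influx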
Target sequence (P35561 whole entry, looked up): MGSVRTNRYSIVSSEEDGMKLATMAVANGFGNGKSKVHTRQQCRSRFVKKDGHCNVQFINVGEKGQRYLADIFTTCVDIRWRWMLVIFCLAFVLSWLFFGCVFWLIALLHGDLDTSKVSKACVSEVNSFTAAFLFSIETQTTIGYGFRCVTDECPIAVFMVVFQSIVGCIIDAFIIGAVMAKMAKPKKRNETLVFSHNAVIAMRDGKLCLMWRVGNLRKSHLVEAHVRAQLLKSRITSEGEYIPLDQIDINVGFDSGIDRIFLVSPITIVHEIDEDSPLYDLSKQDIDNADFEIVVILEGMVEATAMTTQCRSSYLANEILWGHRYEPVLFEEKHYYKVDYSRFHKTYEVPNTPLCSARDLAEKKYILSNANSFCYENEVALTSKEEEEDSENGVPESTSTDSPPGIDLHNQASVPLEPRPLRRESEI
TRPC6 activator – activators of mouse TRPC6 channel; Q61143; B-score at 10 µM; 310,000 compounds, 0.13% hits; HEK293-TRPC6 membrane potential dye fluorescence; stronger effect = higher value;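 active = B-score of the integrated fluorescence ratio above library mean plus 3 SD, and starting fluorescence ratio within library mean plus 5 SD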;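 note: higher score means more depolarization so channel activation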
TRPC6 inhibitor – blocks the mouse TRPC6 cation channel. B-score at 10 µM. Q61143. 310,000 compounds, 1.1% hits. HEK293-TRPC6, membrane potential dye, ACh-evoked depolarization; stronger effect = lower value;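 active = B-score under library mean minus 3 SD, initial fluorescence not abnormally high, positive integrated signal ratio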;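 note: B-score derived from integrated fluorescence ratio over the kinetic read; more negative B-score means stronger inhibition of depolarization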
TRPC4 act – activators of mouse TRPC4 channel; 310,000 compounds, 0.49% hits; HEK293 TRPC4beta/mu-opioid, Fluo4 calcium fluorescence; stronger effect = higher value; AID 2237; B-score at 10 µM;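 active = B-score above 5 SD of library B-scores, and initial fluorescence ratio not above library mean plus 5 SD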;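 note: positive B-score marks a calcium rise read as TRPC4 activation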
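system = HEK293 cells stably co-expressing mouse TRPC4beta and mu-opioid receptor | schedule = Fluo4 dye loading 45 min at room temperature, 110 s recording | measure = B-scored integrated calcium fluorescence ratio | signal = Fluo4 calcium-sensitive dye fluorescence, kinetic, 1 Hz baseline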
TRPC4 spec 2 – second check of whether TRPC6 inhibitors also affect mouse TRPC4; 920 compounds, 42% hits; inhibition, % at 10 µM; shares compounds with TRPC6 inhibitor; HEK293 TRPC4/MOR, membrane potential dye fluorescence; channel activated by saturating DAMGO dose; AID 2776;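 active = compounds whose fluorescence signal differed from control wells by over 3 SD, either direction, in both duplicate plates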
TRPC4 spec – tests whether TRPC6 inhibitors also affect mouse TRPC4 | shares compounds with TRPC6 inhibitor | HEK293 TRPC4/mu-opioid, membrane potential fluorescence | activity change, negative = inhibition, % at 10 µM | 920 compounds, 61% hits;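 active = rise or fall in signal beyond 3 SD of buffer-only wells in both replicate plates, either sign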;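 note: integrated kinetic ratio of fluorescence range over baseline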
HEK293 MPD ctr 2-1 – second counter-screen for TRPC6 inhibitors: parental HEK293 cells. signal change vs control, % at 10 µM. 920 compounds, 31% hits. parental HEK293 membrane potential dye fluorescence; maximal acetylcholine challenge after compound addition. AID 2779. shares compounds with TRPC6 inhibitor;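 active = membrane potential signal moving either way by over 3 SD of the maximum-effect control, in both duplicate plates, meaning non-specific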
HEK293 MPD ctr-1 – parental HEK293 nonspecific activity of TRPC6 inhibitors | 920 compounds, 60% hits | parental HEK293 membrane potential dye fluorescence | membrane potential signal change, % at 10 µM | shares compounds with TRPC6 inhibitor;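 active = membrane potential signal shifting up or down by more than 3 SD of buffer-only wells, on both duplicate plates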
HEK293 MPD ctr-2 – counter-screen for TRPC6 modulators: effect in parental HEK293 cells. shares compounds with TRPC6 inhibitor. membrane potential signal change, % at 10 µM. membrane potential dye fluorescence. 2,400 compounds, 51% hits;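 active = membrane potential signal moves up or down beyond 5 SD from buffer-only wells, on both duplicate plates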
HEK293 MPD ctr 2-2 – second counter-screen for TRPC6 modulators: effect in parental HEK293 cells. shares compounds with TRPC6 inhibitor. membrane potential dye fluorescence; after compound, maximal acetylcholine stimulation. inhibition, % at 10 µM. 2,400 compounds, 14% hits. AID 488926;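 active = membrane potential signal drops by more than 5 SD from the mean control signal, in both duplicate plates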;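 note: plate controls were acetylcholine ECmax control wells for no effect and buffer only wells for full effect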
TRPC4/MOR mod – tests whether TRPC6 modulators also affect mouse TRPC4; shares compounds with TRPC6 inhibitor; HEK293 TRPC4/mu-opioid, membrane potential fluorescence; percent change from control (negative = decrease, positive = increase), % at 10 µM; 2,400 compounds, 69% hits; AID 488927;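 active = membrane potential signal moved up or down beyond 5 SD of buffer control wells, in both duplicate plates, actives on both sides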;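 note: plate controls were assay buffer wells for no effect and DAMGO maximal-effect wells for full effect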
TRPC4/MOR inh 2 – second check of whether TRPC6 modulators also affect mouse TRPC4; 2,400 compounds, 55% hits; AID 488928; inhibition, % at 10 µM; shares compounds with TRPC6 inhibitor; HEK293 TRPC4/mu-opioid, membrane potential dye fluorescence; stimulated with maximal-effect DAMGO;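 active = drop in membrane potential signal beyond 5 SD of the control wells in both duplicate plates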;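 note: TRPC4 counter screen for TRPC6 hits run under conditions tuned for TRPC6 not TRPC4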
TRPC6 block conf – mouse TRPC6 inhibitor confirmation; inhibition, % at 10 µM; shares compounds with TRPC6 inhibitor; 3,300 compounds, 43% hits; HEK293-TRPC6, membrane potential dye, ACh-evoked depolarization;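 active = fluorescence ratio falls more than 5 SD below the full-stimulation control mean, in both duplicate runs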;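 note: integrated fluorescence ratio of peak minus minimum over baseline after agonist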
TRPC6 act conf – mouse TRPC6 activator confirmation. 2,800 compounds, 11% hits. AID 488961. HEK293-TRPC6 membrane potential dye fluorescence, FDSS. activation, % at 10 µM. shares compounds with TRPC6 inhibitor;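 active = ratio signal rise beyond 5 SD above unstimulated control wells' mean, seen in both duplicate runs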;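 note: plate controls were buffer EC0 wells for no effect and acetylcholine ECmax response for full effect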
The depositor's hits bear a star. Only some compounds are listed: those with a hit (about 2.9% of all), similar ones and a draw of the others.

How did CCCc1nc2c(C)cc(C)cc2c(N)c1CC do in these assays?
TRPC4 PAM: inactive; TRPC4 block: inactive; Kir21 block: 1.1; TRPC6 activator: inactive; TRPC6 inhibitor: -6*; TRPC4 act: inactive; HEK293 MPD ctr-2: -94%*; HEK293 MPD ctr 2-2: inactive; TRPC4/MOR mod: -18%*; TRPC4/MOR inh 2: 60%*; TRPC6 block conf: inactive; TRPC6 act conf: inactive

What do the screens show for `O=C(NCc1nc2ccccc2[nH]1)c1c(F)c(F)c(F)c(F)c1F`?
TRPC4 PAM: inactive; TRPC4 block: inactive; Kir21 block: 0.61; TRPC6 activator: inactive; TRPC6 inhibitor: inactive; TRPC4 act: inactive

How did COc1ccc(N=c2cc(-c3ccc(O)cc3)oc3ccccc23)cc1 do in these assays?
TRPC4 PAM: inactive; TRPC4 block: inactive; Kir21 block: 1.1; TRPC6 activator: inactive; TRPC6 inhibitor: -6.1*; TRPC4 act: inactive; HEK293 MPD ctr-2: -94%*; HEK293 MPD ctr 2-2: inactive; TRPC4/MOR mod: -28%*; TRPC4/MOR inh 2: 64%*; TRPC6 block conf: 41%*; TRPC6 act conf: inactive

How did CCCCCCCCNC(=O)/C(C#N)=C/c1ccccc1[N+](=O)[O-] do in these assays?
TRPC4 PAM: inactive; TRPC4 block: inactive; Kir21 block: -3.2; TRPC6 activator: inactive; TRPC6 inhibitor: inactive; TRPC4 act: inactive

Results for N#Cc1cc2sc3nnc(-c4ccncc4)n3c2cc1C#N ?
TRPC4 PAM: inactive; TRPC4 block: inactive; Kir21 block: -0.94; TRPC6 activator: inactive; TRPC6 inhibitor: -8.2*; TRPC4 act: inactive; HEK293 MPD ctr-2: -368%*; HEK293 MPD ctr 2-2: 86%*; TRPC4/MOR mod: -68%*; TRPC4/MOR inh 2: 82%*; TRPC6 block conf: 47%*; TRPC6 act conf: inactive
